# Test results as given in ChEMBL document CHEMBL1135879 (J Med Chem, 2002).
# Columns and labels:
# [1] = biological target: T1, Amine oxidase [flavin-containing] B (Bos taurus, UniProt P56560); assay: Inhibition of bovine brain mitochondrial Monoamine oxidase B (MAO-B) compared to toloxatone
# T1 sequence (P56560 whole entry): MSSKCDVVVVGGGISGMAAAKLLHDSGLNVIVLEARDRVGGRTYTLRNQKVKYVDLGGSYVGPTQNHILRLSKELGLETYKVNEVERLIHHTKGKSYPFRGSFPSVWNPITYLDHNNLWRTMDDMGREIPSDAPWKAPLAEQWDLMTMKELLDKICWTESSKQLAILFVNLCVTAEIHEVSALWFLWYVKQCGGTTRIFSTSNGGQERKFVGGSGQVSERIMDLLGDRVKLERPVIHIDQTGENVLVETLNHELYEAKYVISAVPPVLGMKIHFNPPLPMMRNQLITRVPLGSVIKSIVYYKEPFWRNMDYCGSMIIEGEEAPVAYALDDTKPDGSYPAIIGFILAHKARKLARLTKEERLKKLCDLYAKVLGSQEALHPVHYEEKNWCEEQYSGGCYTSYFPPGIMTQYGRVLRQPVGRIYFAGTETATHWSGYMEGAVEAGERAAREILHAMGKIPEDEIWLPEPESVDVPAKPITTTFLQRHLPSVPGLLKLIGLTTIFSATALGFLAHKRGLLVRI
# Method in brief: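 Bovine brain mitochondrial fractions were isolated by the Basford method. To leave MAO-B activity, fractions were preincubated 30 min at 38 °C with 1 μM clorgyline. Inhibitors in DMSO were preincubated 30 min before kynuramine was added, then incubated 30 min more. Fluorimetric read-out was used and Ki values determined.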
# [2] = biological target: T2, Amine oxidase [flavin-containing] A (Bos taurus, UniProt P21398); assay: Inhibition of bovine brain mitochondrial Monoamine oxidase A (MAO-A) compared to toloxatone
# T2 sequence (P21398 whole entry): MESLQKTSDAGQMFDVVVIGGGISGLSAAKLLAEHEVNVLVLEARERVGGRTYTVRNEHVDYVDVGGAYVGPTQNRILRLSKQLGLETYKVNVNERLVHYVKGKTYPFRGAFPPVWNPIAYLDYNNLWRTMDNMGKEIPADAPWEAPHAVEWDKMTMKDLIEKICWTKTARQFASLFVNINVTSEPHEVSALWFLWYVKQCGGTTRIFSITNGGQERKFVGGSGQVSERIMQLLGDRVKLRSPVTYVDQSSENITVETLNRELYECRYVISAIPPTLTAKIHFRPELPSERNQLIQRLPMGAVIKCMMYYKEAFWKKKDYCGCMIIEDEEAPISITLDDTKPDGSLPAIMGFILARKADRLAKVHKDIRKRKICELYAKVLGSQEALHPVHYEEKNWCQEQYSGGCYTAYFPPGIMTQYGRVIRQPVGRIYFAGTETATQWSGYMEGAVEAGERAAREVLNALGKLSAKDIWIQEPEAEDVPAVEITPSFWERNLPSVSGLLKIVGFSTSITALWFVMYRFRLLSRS
# Method in brief: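 Bovine brain mitochondria were isolated by the Basford method. To isolate MAO-A, fractions were preincubated 30 min at 38 °C with 1 μM L-deprenyl. Inhibitors in DMSO were preincubated 30 min, then kynuramine substrate was added, with 30 min further incubation. Product was read fluorimetrically and Ki values derived.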
Structure (SMILES),Ki [1] [nM],Ki [2] [nM]
[N-]=[N+]=NC[C@H]1CN(n2cccc2)C(=O)O1,200000,200
COC[C@H]1CN(n2cccc2)C(=O)O1,50000,4.9
NC[C@@H]1CN(n2cccc2)C(=O)O1,34000,1200
CN(C)C[C@H]1CN(n2cccc2)C(=O)O1,140000,40000
[N-]=[N+]=NC[C@@H]1CN(n2cccc2)C(=O)O1,24000,2500

# Stronger by Ki [1], values ahead:
Ki [1] [nM],Ki [2] [nM],Structure (SMILES)
23000,1000,COC[C@@H]1CN(n2cccc2)C(=O)O1
9000,90,O=C1O[C@@H](CO)CN1n1cccc1
4400,53000,NC[C@H]1CN(n2cccc2)C(=O)O1
2000,270,O=C1O[C@@H](CO)CN1n1cccc1.O=C1O[C@H](CO)CN1n1cccc1
2000,1200,O=C1O[C@H](CO)CN1n1cccc1
220,2.5,COC[C@@H]1CN(c2ccc(OCC[C@H](O)C(F)(F)F)cc2)C(=O)O1 [(R/R)BEFLOXATONE]
